Laboratory results as given in PMC2364724 (Drug metabolism and disposition: the biological fate of …, 2007).
Several values for one entry are separate records, joined by “and”; a condition that tells them apart may be missing. Identical values can stand only once. Blank lines part the entries; values can stand above or below the molecule they belong to.

Assays:
pooled HIM = assay: Phase I biotransformation of DB289 in pooled HIM; assay type: in vitro ADME, human; settings: for Phase I metabolite detection (HPLC/UV): 10 μM DB289, pooled HIM 0.2 mg/ml, NADPH, up to 120 min
Outline: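 Test compound (10 μM) with pooled HIM (0.2 mg/ml) in 100 mM phosphate pH 7.4, 3.3 mM MgCl2. Equilibrated 5 min at 37°C, then started with 1 mM NADPH. Aliquots taken at 0, 15, 30 and 120 min were quenched in ice-cold acetonitrile and analysed by HPLC/UV. Metabolites were assigned by retention time against synthetic standards. Controls omitted NADPH, microsomal protein or substrate.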

[1] = Solubility in the incubation buffer; assay type: physicochemical; settings: highest concentration tested 25 μM
HLM = settings: panel of HLM; ref Wang et al., 2006; cited from earlier work
[2] = system: human intestinal microsomes (HIM); assay: Enzyme kinetics of M1 formation; assay type: in vitro ADME; settings: for KMapp(1): 5 min
[3] = Enzyme kinetics of M1 formation; assay type: in vitro ADME, human; settings: human
[4] = system: pooled HLM (human liver microsomes); settings: M1 formation, 0.02 mg/ml protein, 3 min, ref Wang et al., 2006; cited from earlier work
[5] = six healthy men, p.o. 14C-DB289, single-dose escalation; ref C. Olson, Immtech Pharmaceuticals Inc., personal communication; cited from earlier work
purified CYP4A11 = settings: higher for CYP4A11; ref Powell et al., 1998; cited from earlier work
recombinant CYP2J2 [6] = settings: ref Hashizume et al. (2002); cited from earlier work
[7] = system: P450 enzymes of pooled HIM (M1 formation from DB289); assay: Chemical inhibition of M1 formation in pooled HIM; assay type: biochemical, human
recombinant CYP2J2 [8] = biological target: T1, recombinant CYP2J2 (Homo sapiens, UniProt P51589); assay: Effect of α-NF on M1 formation by recombinant CYP2J2; assay type: biochemical; settings: recombinant CYP2J2 10 pmol/ml, 1 μM α-NF, 3 μM DB289, P < 0.05
T1 sequence (P51589 1-502): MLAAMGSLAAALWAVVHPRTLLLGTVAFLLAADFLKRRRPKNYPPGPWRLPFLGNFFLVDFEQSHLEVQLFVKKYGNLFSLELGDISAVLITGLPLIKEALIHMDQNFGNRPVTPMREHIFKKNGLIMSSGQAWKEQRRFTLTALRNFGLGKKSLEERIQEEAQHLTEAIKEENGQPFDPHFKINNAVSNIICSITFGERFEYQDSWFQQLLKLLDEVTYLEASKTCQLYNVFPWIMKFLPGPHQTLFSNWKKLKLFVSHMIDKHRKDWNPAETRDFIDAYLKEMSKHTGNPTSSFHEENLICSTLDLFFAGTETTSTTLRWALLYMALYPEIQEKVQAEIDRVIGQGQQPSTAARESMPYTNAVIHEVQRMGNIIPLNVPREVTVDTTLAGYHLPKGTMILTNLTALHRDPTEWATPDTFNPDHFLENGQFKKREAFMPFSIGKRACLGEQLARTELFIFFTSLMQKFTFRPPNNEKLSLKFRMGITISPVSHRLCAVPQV

recombinant CYP3A4 = recombinant CYP3A4 (Homo sapiens, UniProt P08684); assay: Effect of α-NF on M1 formation by recombinant CYP3A4; assay type: biochemical; settings: recombinant CYP3A4 10 pmol/ml, 1 μM α-NF, 3 μM DB289, 15 min, P < 0.05
recombinant CYP3A4, sequence (P08684 whole entry): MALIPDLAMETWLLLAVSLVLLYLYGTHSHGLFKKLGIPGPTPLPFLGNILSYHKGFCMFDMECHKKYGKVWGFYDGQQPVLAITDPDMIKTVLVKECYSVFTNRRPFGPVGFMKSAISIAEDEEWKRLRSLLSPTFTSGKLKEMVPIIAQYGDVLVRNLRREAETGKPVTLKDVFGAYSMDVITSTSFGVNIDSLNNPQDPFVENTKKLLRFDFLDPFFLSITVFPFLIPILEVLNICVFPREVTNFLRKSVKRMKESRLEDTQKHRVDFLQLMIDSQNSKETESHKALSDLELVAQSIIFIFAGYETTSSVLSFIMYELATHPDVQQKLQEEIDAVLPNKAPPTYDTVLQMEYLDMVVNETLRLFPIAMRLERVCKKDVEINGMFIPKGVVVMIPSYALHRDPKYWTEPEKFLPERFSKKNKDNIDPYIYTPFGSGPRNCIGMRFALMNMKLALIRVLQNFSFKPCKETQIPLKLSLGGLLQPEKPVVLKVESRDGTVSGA

pooled HLM = assay: Effect of α-NF on M1 formation by pooled HLM; assay type: biochemical, human; settings: 1 μM α-NF, 3 μM DB289, P > 0.05
recombinant CYP4F2 = biological target: T2, recombinant CYP4F2 (Homo sapiens, UniProt P78329); assay: Effect of α-NF on M1 formation by recombinant CYP4F2; assay type: biochemical; settings: recombinant CYP4F2, 1 μM α-NF, 3 μM DB289, P > 0.05
T2 sequence (P78329 5-520): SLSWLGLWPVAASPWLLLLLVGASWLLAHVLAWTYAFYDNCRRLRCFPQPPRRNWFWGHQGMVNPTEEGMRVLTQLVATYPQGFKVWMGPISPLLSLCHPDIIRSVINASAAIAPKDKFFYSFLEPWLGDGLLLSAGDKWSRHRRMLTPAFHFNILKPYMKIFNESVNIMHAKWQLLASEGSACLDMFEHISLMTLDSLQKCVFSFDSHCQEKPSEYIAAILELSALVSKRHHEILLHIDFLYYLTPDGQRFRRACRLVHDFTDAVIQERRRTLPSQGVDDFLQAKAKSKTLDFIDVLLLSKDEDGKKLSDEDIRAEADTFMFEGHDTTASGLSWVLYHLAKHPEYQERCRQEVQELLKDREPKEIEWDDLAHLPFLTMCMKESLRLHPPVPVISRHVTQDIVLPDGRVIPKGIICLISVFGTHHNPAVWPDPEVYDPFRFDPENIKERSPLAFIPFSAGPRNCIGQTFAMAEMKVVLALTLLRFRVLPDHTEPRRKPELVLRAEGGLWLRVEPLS

recombinant CYP4F3B = biological target: T3, recombinant CYP4F3B (Homo sapiens, UniProt Q08477); assay: Effect of α-NF on M1 formation by recombinant CYP4F3B; assay type: biochemical; settings: 1 μM α-NF, 3 μM DB289, P > 0.05
T3 sequence (Q08477 1-520 isoform Q08477-2): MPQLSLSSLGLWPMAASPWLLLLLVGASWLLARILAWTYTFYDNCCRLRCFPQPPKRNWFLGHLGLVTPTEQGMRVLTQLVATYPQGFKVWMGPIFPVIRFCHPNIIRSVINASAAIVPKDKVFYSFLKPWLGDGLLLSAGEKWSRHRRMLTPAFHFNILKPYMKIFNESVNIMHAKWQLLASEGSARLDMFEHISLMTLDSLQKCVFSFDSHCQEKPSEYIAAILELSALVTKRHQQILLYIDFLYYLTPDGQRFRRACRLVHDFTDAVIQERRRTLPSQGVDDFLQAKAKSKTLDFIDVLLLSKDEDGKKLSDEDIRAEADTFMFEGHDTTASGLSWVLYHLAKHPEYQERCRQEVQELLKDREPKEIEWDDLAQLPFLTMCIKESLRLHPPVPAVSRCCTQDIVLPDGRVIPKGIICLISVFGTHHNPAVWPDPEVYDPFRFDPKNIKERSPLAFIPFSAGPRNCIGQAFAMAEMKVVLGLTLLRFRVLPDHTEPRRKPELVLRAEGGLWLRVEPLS

[9] = M1 formation, HIM 3, 0.2 mg/ml protein
[10] = M1 formation, HIM 7, 0.2 mg/ml protein
[11] = M1 formation, HIM 30, 0.2 mg/ml protein
[12] = M1 formation, HIM 31, 0.2 mg/ml protein

Phase I metabolite detection (HPLC/UV) (pooled HIM): identified
fraction of M1 further metabolized (pooled HIM; within the first 15 min of incubation, 10 μM DB289, pooled HIM): Less than 10%
SMILES: CON=C(N)c1ccc(-c2ccc(-c3ccc(C(N)=NO)cc3)o2)cc1 [M1]

Phase I metabolite detection (HPLC/UV) (pooled HIM): identified
SMILES: NC(=NO)c1ccc(-c2ccc(-c3ccc(C(N)=NO)cc3)o2)cc1 [M2]

Phase I metabolite detection (HPLC/UV) (pooled HIM): identified
SMILES: CON=C(N)c1ccc(-c2ccc(-c3ccc(C(=N)N)cc3)o2)cc1 [M3]

Phase I metabolite detection (HPLC/UV) (pooled HIM): not detected
SMILES: N=C(N)c1ccc(-c2ccc(-c3ccc(C(N)=NO)cc3)o2)cc1 [M4]

inhibition of M1 formation ([7]; pooled HIM 0.2 mg/ml, 3 μM DB289, 5 min, inhibitor concentration as in Fig. 2A): lack of inhibition
SMILES: CCCCCCCCCCCC(=O)O [lauric acid]

activation of M1 formation (recombinant CYP2J2 [8]): 55%
activation of M1 formation (recombinant CYP3A4): 120%
effect on M1 formation (recombinant CYP4F2): not significant
effect on M1 formation (recombinant CYP4F3B): not significant
activation of M1 formation ([7]; different lot of pooled HIM, 1 μM α-NF, 3 μM DB289, P < 0.05): 34%
activation of M1 formation ([7]; pooled HIM, 3 μM DB289 (Fig. 2A)): 43%
SMILES: O=c1cc(-c2ccccc2)oc2c1ccc1ccccc12 [α-NF, α-naphthoflavone]
effect on M1 formation (pooled HLM): not significant

The next lines start with the molecule.

SMILES: N=C(N)c1ccc(-c2ccc(-c3ccc(C(=N)N)cc3)o2)cc1 [DB75, 2,5-bis(4-amidinophenyl) furan]
Phase I metabolite detection (HPLC/UV) (pooled HIM): not detected

SMILES: CONC(=N)c1ccc(-c2ccc(-c3ccc(C(=N)NOC)cc3)o2)cc1 [DB289, 2,5-bis(4-amidinophenyl)furan-bis-O-methylamidoxime]
solubility in the incubation buffer [1]: limited
variation in M1 formation rates (HLM): 4 fold and ~ 4 fold
total intrinsic clearance of M1 formation by HIM relative to pooled HLM ([2]; HIM versus pooled HLM): at most 10%
Vmax(1) ([2]; M1 formation, HIM 1, 0.2 mg/ml protein): 0.12 nmol/min/mg protein
KMapp(1) ([2]; M1 formation, HIM 1, 0.2 mg/ml protein, biphasic): 0.8 µM
Vmax(1) ([2]; M1 formation, HIM 2, 0.1 mg/ml protein): 0.42 nmol/min/mg protein
KMapp(1) ([2]; M1 formation, HIM 2, 0.1 mg/ml protein, biphasic): 0.7 µM
Vmax(1) [2, 9]: 0.24 nmol/min/mg protein
KMapp(1) [2, 9]: 1.3 µM
Vmax(1) [2, 10]: 0.89 nmol/min/mg protein
KMapp(1) [2, 10]: 1.3 µM
KMapp(1) ([2]; M1 formation, HIM 12, 0.2 mg/ml protein): 2.3 µM
KMapp(1) ([2]; M1 formation, HIM 23A, 0.2 mg/ml protein, biphasic): 2.4 µM
Vmax(1) [2, 11]: 0.19 nmol/min/mg protein
KMapp(1) [2, 11]: 0.6 µM
Vmax(1) [2, 12]: 0.02 nmol/min/mg protein
KMapp(1) [2, 12]: 1.4 µM
Vmax(1) ([2]; M1 formation, HIM 32, 0.1 mg/ml protein): 0.44 nmol/min/mg protein
KMapp(1) ([2]; M1 formation, HIM 32, 0.1 mg/ml protein, 37°C): 0.6 µM
KMapp(1), average ([2]; M1 formation, nine individual HIM): 1.3 µM
Vmax(1) ([2]; M1 formation, pooled HIM, 0.2 mg/ml protein): 0.19 nmol/min/mg protein
KMapp(1) ([2]; M1 formation, pooled HIM, 0.2 mg/ml protein, biphasic): 0.7 µM
microsomal CLint ([3]; human intestinal microsomes (individual HIM 32), pH 7.4, CL′int(1), M1 formation, HIM 32, Vmax(1)/KMapp(1)): 730 µL/min/mg
microsomal CLint ([3]; human intestinal microsomes (pooled and nine individual HIM), pH 7.4, total intrinsic clearance [CL′int(1) + CL′int(2)] of M1 formation, range, HIM): 10 to 730 µL/min/mg
KMapp(1) [4]: 0.5 µM
coefficient of variation for Cmax [5]: approximately 50%
coefficient of variation for area under the curve [5]: approximately 50%
coefficient of variation for terminal half-life [5]: approximately 50%

SMILES: CCCCC/C=C\C/C=C\C/C=C\C/C=C\CCCC(=O)O [arachidonic acid]
Km of 20-HETE formation, CYP4A11 relative to CYP4F2 (purified CYP4A11): 10 fold

SMILES: CC(C)(C)c1ccc(C(=O)CCCN2CCC(OC(c3ccccc3)c3ccccc3)CC2)cc1 [ebastine]
Km (recombinant CYP2J2 [6]): 1.3 µM
